Source: ChEMBL document CHEMBL1127414 (J Med Chem, 1994)
Values after ≈ are worked out from the molar mass of the structure shown.

Experiments:
Squalene synthase = molecular target: T1, Squalene synthase (Rattus norvegicus, UniProt Q02769); test: Tested for inhibition against squalene synthase enzyme in rat liver
T1 sequence (Q02769 whole entry): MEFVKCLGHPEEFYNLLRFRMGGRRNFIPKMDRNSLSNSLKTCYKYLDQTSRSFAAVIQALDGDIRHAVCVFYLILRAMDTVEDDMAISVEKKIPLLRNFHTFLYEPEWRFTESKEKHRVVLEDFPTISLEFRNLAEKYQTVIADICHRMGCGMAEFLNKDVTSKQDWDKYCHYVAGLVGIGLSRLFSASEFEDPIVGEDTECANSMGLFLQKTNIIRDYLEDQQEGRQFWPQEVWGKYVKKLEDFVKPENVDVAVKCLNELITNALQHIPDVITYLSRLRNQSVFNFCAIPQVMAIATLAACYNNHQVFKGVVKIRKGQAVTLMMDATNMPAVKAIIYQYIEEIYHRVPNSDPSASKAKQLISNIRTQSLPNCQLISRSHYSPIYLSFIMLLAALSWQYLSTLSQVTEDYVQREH

[1] = molecular target: T2, Squalene synthase (Rattus norvegicus) (UniProt Q02769); test: concentration required to inhibit rat liver squalene synthase enzyme relative to control (L-694,599)
T2 sequence (whole entry): T1 sequence (Q02769 whole entry)
Procedure, shortened: (§1)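 Enzyme from rat liver. […] Inhibitors added in DMSO (0.3% final) as 3-fold serial dilutions, usually up to 30 ng/mL (about 40 nM). IC50 read from % inhibition vs log concentration.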

Mus musculus [2] = test: Ability to inhibit the incorporation of [5-3H]-mevalonolactone into cholesterol by in vivo mouse assay by peroral administration at a dose of 24 mg/kg; assay type: functional; settings: route oral
Procedure, shortened: (§2)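 Female Swiss Webster mice (~25 g), six per group, dosed po by gavage with inhibitor suspended in 5% emulphor. 30 min later, 0.5 μCi/mouse [5-3H]mevalonolactone in saline given sc. Livers removed 30 min after that and saponified in KOH/EtOH overnight at 55 °C, then petroleum-ether extracted. Nonsaponifiable dpm counted. Compounds first tested at a single dose (typically 12 or 24 mg/kg).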

HepG2 [3] = test: Concentration required to inhibit cholesterol synthesis in Hep G2 cells; assay type: functional, cell-based; settings: Homo sapiens
Procedure, shortened: (§3)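 Hep G2 cells held 2 days in lipoprotein-depleted FBS to stimulate sterol synthesis, then given inhibitor in serum-free medium for 2 h. 15 μCi [5-3H]mevalonate (0.2 mCi/mmol) added for 1 h. Cells washed and saponified, and radioactivity counted by scintillation.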

HepG2 [4] = test: Concentration required to inhibit cholesterol synthesis in Hep G2 cells relative to control (IC50 of L-694,599); assay type: functional, Homo sapiens; procedure, shortened: as §3
[5] = molecular target: T2, Squalene synthase (Rattus norvegicus); test: Concentration required to inhibit rat liver squalene synthase enzyme relative to control (L-694,599); procedure, shortened: as §1
[6] = molecular target: T3, Squalene synthase (Mus musculus) (UniProt P53798); test: Tested for the effective dose required for the incorporation of [5-3H]-mevalonolactone into cholesterol by in vivo mouse assay by peroral administration; assay type: functional, organism-based; procedure, shortened: as §2
T3 sequence (whole entry): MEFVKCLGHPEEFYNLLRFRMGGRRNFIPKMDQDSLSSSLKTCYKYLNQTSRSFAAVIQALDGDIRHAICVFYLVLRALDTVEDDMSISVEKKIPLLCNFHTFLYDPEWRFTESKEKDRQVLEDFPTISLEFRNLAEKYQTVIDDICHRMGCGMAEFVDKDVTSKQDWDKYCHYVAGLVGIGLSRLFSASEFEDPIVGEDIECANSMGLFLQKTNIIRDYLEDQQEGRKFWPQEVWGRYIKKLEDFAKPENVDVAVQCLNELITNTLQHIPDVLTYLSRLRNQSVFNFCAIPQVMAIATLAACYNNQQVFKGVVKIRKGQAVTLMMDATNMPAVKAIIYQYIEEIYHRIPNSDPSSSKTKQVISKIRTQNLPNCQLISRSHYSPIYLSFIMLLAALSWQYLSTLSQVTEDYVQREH

Mus musculus [7] = test: Tested for its ability to inhibit the incorporation of [5-3H]-mevalonolactone into cholesterol by in vivo mouse assay by peroral administration at a dose of 12 mg/kg; assay type: functional; settings: route oral; procedure, shortened: as §2
Cryptococcus neoformans [8] = test: Concentration required to inhibit growth of MY 1051 strain of Cryptococcus neoformans; assay type: functional
Procedure, shortened: (§4)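 Broth microdilution against a panel of clinically relevant fungal strains. Read-out was the minimum fungicidal concentration in μg/mL.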

Aspergillus fumigatus = test: Concentration required to inhibit growth of MF 4839 strain of Aspergillus fumigatus; assay type: functional; procedure, shortened: as §4
Candida albicans [9] = test: Concentration required to inhibit growth of MY 1750 strain of Candida albicans; assay type: functional; procedure, shortened: as §4
Trichophyton benhamiae = test: Concentration required to inhibit growth of MF 4864 strain of Trichophyton mentagrophytes; assay type: functional, Arthroderma benhamiae; procedure, shortened: as §4
Candida tropicalis = test: Concentration required to inhibit growth of MY 1012 strain of Candida tropicalis; assay type: functional; procedure, shortened: as §4
Cryptococcus neoformans [10] = test: Concentration required to inhibit growth of MY 2061 strain of Cryptococcus neoformans; assay type: functional; procedure, shortened: as §4
Candida parapsilosis = test: Concentration required to inhibit growth of MY 1010 strain of Candida parapsilosis; assay type: functional; settings: Lodderomyces parapsilosis; procedure, shortened: as §4
Candida albicans [11] = test: Concentration required to inhibit growth of MY 1055 strain of Candida albicans; assay type: functional; procedure, shortened: as §4
Mus musculus [12] = test: Tested for its ability to inhibit the incorporation of [5-3H]-mevalonolactone into cholesterol by in vivo mouse assay by peroral administration at a dose of 40 mg/kg; assay type: functional; settings: route oral; procedure, shortened: as §2

Compound: C=C(CCC12OC(C(=O)O)C(OCCCCCCCCOc3ccccc3)(C(=O)O)C(C(=O)O)(O1)[C@H](OCCCCCCCCOc1ccccc1)[C@H]2O)[C@@H](OC(C)=O)[C@H](C)Cc1ccccc1 (stereo partly specified)
- IC50 (Squalene synthase): 8.2 nM
- Relative activity [1]: 0.02

Compound: C=C(CCC12OC(C(=O)O)C(OCCCCCCCCCCCCCC)(C(=O)O)C(C(=O)O)(O1)[C@H](O)[C@H]2O)[C@@H](OC(C)=O)[C@H](C)Cc1ccccc1 (stereo partly specified)
- IC50 (Squalene synthase): 0.75 nM
- Relative activity [1]: 0.17

Compound: C=C(CCC12OC(C(=O)O)C(O)(C(=O)O)C(C(=O)O)(O1)[C@H](OC(=O)CCCCCCCCCCc1ccccc1)[C@H]2O)[C@@H](OC(C)=O)[C@H](C)Cc1ccccc1 (stereo partly specified)
- IC50 (Squalene synthase): 0.38 nM
- inhibition in vivo at 24 mg/kg (Mus musculus [2]): 11%
- IC50 (HepG2 [3]): 8000 nM
- Relative activity (HepG2 [4]): 1.37
- Relative activity [5]: 0.45

Compound: C=C(CCC12OC(C(=O)O)C(O)(C(=O)O)C(C(=O)O)(O1)[C@H](OC(=O)SC(C)C)[C@H]2O)[C@@H](OC(C)=O)[C@H](C)Cc1ccccc1 (stereo partly specified)
- IC50 (Squalene synthase): 3.4 nM
- ED50 [6]: 14 mg/kg
- Relative activity [1]: 0.06

Compound: C=C(CCC12OC(C(=O)O)C(O)(C(=O)O)C(C(=O)O)(O1)[C@H](O)[C@H]2O)[C@@H](OC(C)=O)[C@H](C)Cc1ccccc1 (stereo partly specified)
- inhibition in vivo at 24 mg/kg (Mus musculus [2]): 34%
- ED50 [6]: > 24 mg/kg

Compound: CCCC(=O)O[C@@H]1[C@@H](O)C2(CCCCc3ccccc3)OC(C(=O)O)C(O)(C(=O)O)C1(C(=O)O)O2 (stereo partly specified)
- IC50 (Squalene synthase): > 3000 nM
- inhibition in vivo at 12 mg/kg (Mus musculus [7]): 5%
- Relative activity [5]: 0

Compound: CCCC(=O)O[C@@H]1[C@@H](O)C2(CCCC[C@H](C)Cc3ccccc3)OC(C(=O)O)C(O)(C(=O)O)C1(C(=O)O)O2 (stereo partly specified)
- IC50 (Squalene synthase): 110 nM
- inhibition in vivo at 12 mg/kg (Mus musculus [7]): -3%
- Relative activity [5]: 0.0026

Compound: C=C(CCC12OC(C(=O)O)C(O)(C(=O)O)C(C(=O)O)(O1)[C@H](OC(=O)OCCCCCCCCCC)[C@H]2O)[C@@H](OC(C)=O)[C@H](C)Cc1ccccc1 (stereo partly specified)
- MFC (Cryptococcus neoformans [8]): 8 µg/mL (≈ 11.1 µM)
- MFC (Aspergillus fumigatus): 2 µg/mL (≈ 2.77 µM)
- inhibition in vivo at 24 mg/kg (Mus musculus [2]): 28%
- IC50 (HepG2 [3]): 2400 nM
- MFC (Candida albicans [9]): 16 µg/mL (≈ 22.1 µM)
- MFC (Trichophyton benhamiae): < 0.06 µg/mL
- MFC (Candida tropicalis): 2 µg/mL (≈ 2.77 µM)
- MFC (Cryptococcus neoformans [10]): 0.25 µg/mL (≈ 0.346 µM)
- MFC (Candida parapsilosis): 2 µg/mL (≈ 2.77 µM)
- MFC (Candida albicans [11]): 8 µg/mL (≈ 11.1 µM)

Compound: C=C(CCC12OC(C(=O)O)C(O)(C(=O)O)C(C(=O)O)(O1)[C@H](OC(=O)CCCCCCCCCCCCCCC)[C@H]2O)[C@@H](OC(C)=O)[C@H](C)Cc1ccccc1 (stereo partly specified)
- IC50 (Squalene synthase): 0.52 nM
- IC50 (HepG2 [3]): 2500 nM
- Relative activity (HepG2 [4]): 2.2
- Relative activity [5]: 0.27

Compound: C=C(CCC12OC(C(=O)O)C(OCCCCCCCCOc3ccccc3)(C(=O)O)C(C(=O)O)(O1)[C@H](O)[C@H]2O)[C@@H](OC(C)=O)[C@H](C)Cc1ccccc1 (stereo partly specified)
- IC50 (Squalene synthase): 0.81 nM
- Relative activity [1]: 0.16

Compound: C=C(CCC12OC(C(=O)O)C(OCCCCCCCCCCCC)(C(=O)O)C(C(=O)O)(O1)[C@H](OCCCCCCCCCCCC)[C@H]2O)[C@@H](OC(C)=O)[C@H](C)Cc1ccccc1 (stereo partly specified)
- IC50 (Squalene synthase): 17 nM
- Relative activity [1]: 0.02

Compound: C=C(CCC12OC(C(=O)O)C(O)(C(=O)O)C(C(=O)O)(O1)[C@H](OC(=O)NCCCCCCCCCCCOc1ccccc1)[C@H]2O)[C@@H](OC(C)=O)[C@H](C)Cc1ccccc1 (stereo partly specified)
- IC50 (Squalene synthase): 0.07 nM
- inhibition in vivo at 24 mg/kg (Mus musculus [2]): 56%
- IC50 (HepG2 [3]): 1300 nM
- Relative activity (HepG2 [4]): 0.64
- Relative activity [1]: 1.71

Compound: C=C(CCC12OC(C(=O)O)C(O)(C(=O)O)C(C(=O)O)(O1)[C@H](OCCCCCCCCOc1ccccc1)[C@H]2O)[C@@H](OC(C)=O)[C@H](C)Cc1ccccc1 (stereo partly specified)
- IC50 (Squalene synthase): 0.16 nM
- Relative activity [1]: 0.81
- inhibition in vivo at 40 mg/kg (Mus musculus [12]): 4%
